GASC1 inh = inhibitors of human demethylase GASC-1 KDM4C | Q9H3R0 | GST-KDM4C 2-372, H3K9me3 peptide, LANCE TR-FRET | AID 720574 | inhibition, % at 12.5 µM | 96,000 compounds, 0.15% hits;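 active = mean replicate inhibition above about 25%, with at least 55% of replicates also reaching it, limit read from the data, passing the limit was not always enough; inconclusive = only one of those two conditions met; inactive = neither condition met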
Target sequence (Q9H3R0 2-372 limits assumed): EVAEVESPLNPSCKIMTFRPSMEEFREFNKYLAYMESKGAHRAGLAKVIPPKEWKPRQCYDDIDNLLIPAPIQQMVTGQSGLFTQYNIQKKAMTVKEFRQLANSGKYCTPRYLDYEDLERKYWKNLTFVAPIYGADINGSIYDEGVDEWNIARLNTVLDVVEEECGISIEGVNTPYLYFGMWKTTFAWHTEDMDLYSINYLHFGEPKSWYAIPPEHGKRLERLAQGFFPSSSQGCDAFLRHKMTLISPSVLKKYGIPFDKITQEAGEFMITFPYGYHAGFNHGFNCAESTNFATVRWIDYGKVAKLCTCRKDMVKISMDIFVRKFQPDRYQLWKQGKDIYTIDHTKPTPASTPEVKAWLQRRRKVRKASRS
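Assay system: GST-GASC-1 enzyme fragment 2-372 | Amount: 10 nM enzyme | Medium: HEPES buffer, pH 7.5, plus ascorbate | Reagent: H3K9me3 peptide substrate, Fe(II), 2-oxoglutarate | Doses: Single-point compound screen | Incubation: 30 min demethylation and 1 h detection at room temperature | Measured by: LANCE TR-FRET, excitation 340 nm, emissions 618 and 671 nm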
IDH1 R132H inh = blocks human IDH1 R132H reductase activity | O75874 | diaphorase/resazurin fluorescence, 60 min | inhibition, % at 10 µM | 70,000 compounds, 0.18% hits | AID 624101; in the data active = inhibition above about 34%; inconclusive = no clear call, values can overlap the other calls; inactive = below about 11%
Pf Dd2 inh = inhibitors of Plasmodium falciparum Dd2 growth; P. falciparum Dd2 growth, SYBR Green, 72 h; hits give low values; 94,000 compounds, 2.3% hits; AID 1159554; activity change, % at 10 µM; in the data active = activity change below about -80%; inconclusive = no clear call, values can overlap the other calls
T cruzi growth-1 = inhibitors of T. cruzi proliferation; inhibition, % at 8.34 µM; T. cruzi beta-gal in NIH3T3, GalScreen luminescence, 90 h; 77,000 compounds, 5.9% hits;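 active = mean inhibition above about 93%, with at least 55% of replicates each passing it, limit read from the data, passing the limit was not always enough; inconclusive = only one of those two conditions holds; inactive = neither condition holds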
T cruzi growth-2 = inhibitors of T. cruzi proliferation. 5,600 compounds, 72% hits. shares compounds with T cruzi growth-1. T. cruzi beta-gal in NIH3T3, GalScreen luminescence, 90 h. inhibition, % at 8.35 µM;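 active = mean replicate inhibition above about 95% and at least 55% of replicates individually reaching it, limit read from the data; inconclusive = only one of the two criteria is met; inactive = neither criterion is met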
T cruzi growth-3 = blocks T. cruzi growth in NIH3T3 host cells; 5,600 compounds, 21% hits; inhibition, % at 2.09 µM; T. cruzi beta-gal in NIH3T3, GalScreen luminescence, 90 h; shares compounds with T cruzi growth-1;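 active = mean inhibition above about 95%, with at least 55% of replicates also reaching it, limit read from the data; inconclusive = meets just one of the two conditions; inactive = meets neither condition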
3T3 cytotox = cytotoxicity in mouse NIH/3T3 fibroblasts; shares compounds with T cruzi growth-1; NIH/3T3 viability, CellTiter-Glo ATP luminescence, 90 h; cytotoxicity (signal decrease), % at 8.35 µM; 5,600 compounds, 14% hits;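 active = mean signal decrease across replicates above about 35% based on untreated-well scatter, with enough replicates individually passing, limit read from the data; inconclusive = no rule stated though some were filed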
NIH3T3 tox 2 = kills mouse NIH/3T3 fibroblasts; NIH/3T3 viability, CellTiter-Glo ATP luminescence, 90 h; 5,600 compounds, 56% hits; shares compounds with T cruzi growth-1; inhibition, % at 24.9 µM;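 active = mean loss of cell viability signal at or above a set limit, and enough replicates individually reaching it; inconclusive = meets only the mean limit or only the replicate share; inactive = meets neither condition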
A number is an active result; n = inactive; u = inconclusive; x = no result shown. Sampled rows, rich in hits. Any-hit rate of the full collection: about 5.8%.

SMILES	GASC1 inh	IDH1 R132H inh	Pf Dd2 inh	T cruzi growth-1	T cruzi growth-2	T cruzi growth-3	3T3 cytotox	NIH3T3 tox 2
N#C[C@@H]1[C@H](c2ccc(-c3cccnc3)cc2)[C@H](CO)N1C(=O)C1CCC1	n	x	n	n	x	x	x	x
CC(C)C#Cc1ccc2c(c1)O[C@H](CN(C)C(=O)C1CCC1)[C@H](C)CN([C@H](C)CO)S2(=O)=O	n	x	n	n	x	x	x	x
CCC(=O)N1[C@@H](C#N)[C@@H](c2ccccc2-c2cccc(C)c2)[C@@H]1CO	n	x	n	x	x	x	x	x
CC(C)CC#Cc1ccc2c(c1)O[C@H](CN(C)S(C)(=O)=O)[C@@H](C)CN([C@H](C)CO)S2(=O)=O	n	n	n	n	x	x	x	x
CCCNC(=O)N1CC2(CCN(Cc3ccncc3)CC2)c2c(n(C)c3cc(OC)ccc23)[C@@H]1CO	x	x	n	x	x	x	x	x
C[C@@H]1CCCCO[C@H](CN(C)Cc2ccc(C(F)(F)F)cc2)[C@H](C)CN([C@@H](C)CO)C(=O)c2cc(NC(=O)Nc3ccc(F)cc3)ccc2O1	n	x	n	99.7	u	116.9	n	29.7
CC(C)CC#Cc1ccc2c(c1)O[C@H](CN(C)C(=O)c1cccc(F)c1)[C@H](C)CN([C@H](C)CO)S2(=O)=O	n	n	n	126.2	104.0	107.9	n	103.8
C[C@@H]1CCCCO[C@@H](CN(C)C(=O)Nc2ccc(C(F)(F)F)cc2)[C@@H](C)CN([C@H](C)CO)C(=O)c2cc(NC(=O)C3CCCCC3)ccc2O1	n	n	n	101.4	106.8	n	n	n
COc1ccccc1-c1nnc(SCC(=O)Nc2ccccc2-c2ccccc2)n1C	x	n	x	x	x	x	x	x
Cc1ccc(S(=O)(=O)N(C)C[C@@H]2OCCCC[C@H](C)Oc3ccc(NS(=O)(=O)c4cccs4)cc3C(=O)N([C@H](C)CO)C[C@@H]2C)cc1	n	n	n	119	96	n	n	n
C[C@@H]1CN([C@@H](C)CO)S(=O)(=O)c2ccc(C#CC3CCCC3)cc2O[C@H]1CN(C)Cc1cccnc1	n	x	n	n	x	x	x	x
COc1cccc(NC(=O)N(C)C[C@@H]2Oc3cc(-c4ccccc4F)ccc3S(=O)(=O)N([C@H](C)CO)C[C@H]2C)c1	n	x	n	n	x	x	x	x
Cc1ccc(S(=O)(=O)N(C)C[C@H]2OCCCC[C@@H](C)Oc3ccc(NC(=O)Cc4ccccc4)cc3C(=O)N([C@@H](C)CO)C[C@@H]2C)cc1	n	n	n	112	106	n	n	49
O=C(CC1CCOCC1)Nc1ccc(I)cc1	x	n	x	x	x	x	x	x
COc1cccc(C(=O)Nc2ccc3c(c2)OC[C@@H](C)N(CCc2ccccc2)C[C@@H](C)[C@@H](OC)CN(C)C3=O)c1	n	n	n	n	x	x	x	x
COc1cccc(C(=O)Nc2ccc3c(c2)C(=O)N(C)C[C@@H](OC)[C@H](C)CN(CCc2ccccc2)[C@H](C)CO3)c1	n	n	u	100	104	n	n	n
c1ccc(-c2cnc(SCc3nc4ccccc4[nH]3)[nH]2)cc1	x	n	x	x	x	x	x	x
C/C=C/c1ccc2c(c1)O[C@@H](CN(C)Cc1ccncc1)[C@H](C)CN([C@@H](C)CO)S2(=O)=O	n	n	n	108	108	105	n	57
CS(=O)(=O)CCC(C(=O)Nc1cccc2ncccc12)N1C(=O)c2cc(Cl)c(Cl)cc2C1=O (stereo not given)	x	n	x	x	x	x	x	x
O=C(NC1CCCC1)N1CCCCN2[C@H](C1)[C@H](c1ccc(-c3cncnc3)cc1)[C@@H]2CO	n	x	n	u	107	n	n	n
CCC[C@@H](O)[C@H](O)[C@@H]1CC(OC)=CC(=O)O1	x	n	x	x	x	x	x	x
CC(C)CC#Cc1ccc2c(c1)O[C@@H](CN(C)C(=O)Cc1ccccc1)[C@@H](C)CN([C@H](C)CO)S2(=O)=O	n	n	n	127	98	112	n	103
CN(C)C(=O)c1ccc(-c2ccc3c(c2)[C@@H]2[C@@H](CCN2C(=O)Cc2ccccn2)[C@@H](CO)N3C)cc1	n	x	n	n	x	x	x	x
O=C(CN1CCOCC1)N1CCCCN2[C@H](C1)[C@@H](c1ccc(C#Cc3ccccc3F)cc1)[C@@H]2CO	n	x	n	n	x	x	x	x
COc1ccc(C#Cc2ccc([C@@H]3[C@H](CO)N4CCCCN(C(=O)Nc5cccc(F)c5)C[C@@H]34)cc2)cc1	n	x	-84	n	x	x	x	x

Bioassay records from PubChem.
